# Rows were chosen to be rich in hits. Some 1.8% of all compounds tested hit in one or more screens of this group.
# CHRM4 agonist: CHRM4 agonism in calcium assay. P08173. CHO-K1 hM4/Gqi5, Fluo-8 calcium fluorescence; vehicle 0%, full acetylcholine response 100%. activation, % at 3 µM. 360,000 compounds, 0.14% hits. AID 624127;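 active means activation above the run mean over all test wells plus 3 SD, cut at about 32% in these data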;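 further: peak over basal fluorescence ratio per well then scaled between controls; 0% = DMSO wells and 100% = acetylcholine at EC100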
# M5 ag: agonists of human muscarinic M5 receptor (CHRM5). P08912. CHO-K1 hM5 cells, Fluo-8 calcium fluorescence; 0% DMSO wells, 100% maximal acetylcholine response. activation, % at 3 µM. 360,000 compounds, 0.19% hits;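 active means activation above the run's mean over test compounds plus 3 SD, cut at about 23% in these data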;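 further: signal is peak over basal fluorescence ratio across the kinetic read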
# Target sequence (P08912 whole entry, looked up): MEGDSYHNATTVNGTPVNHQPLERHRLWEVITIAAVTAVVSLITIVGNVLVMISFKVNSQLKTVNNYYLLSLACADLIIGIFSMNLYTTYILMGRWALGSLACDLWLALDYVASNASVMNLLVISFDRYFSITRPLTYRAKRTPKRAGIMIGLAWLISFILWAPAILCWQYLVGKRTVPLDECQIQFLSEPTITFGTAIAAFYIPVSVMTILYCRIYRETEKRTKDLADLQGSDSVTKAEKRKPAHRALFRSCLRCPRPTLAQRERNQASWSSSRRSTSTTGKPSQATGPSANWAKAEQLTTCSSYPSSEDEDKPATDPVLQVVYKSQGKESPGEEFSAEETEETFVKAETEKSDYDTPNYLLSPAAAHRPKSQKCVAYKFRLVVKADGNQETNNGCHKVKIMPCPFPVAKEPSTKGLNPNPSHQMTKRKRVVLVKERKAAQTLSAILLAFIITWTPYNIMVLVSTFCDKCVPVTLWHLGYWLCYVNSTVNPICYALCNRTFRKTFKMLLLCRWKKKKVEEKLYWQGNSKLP
# CHRM5 PAM: positive allosteric modulators of human muscarinic M5 receptor. P08912. CHO-K1 hM5, Fluo-8 calcium, ACh EC20 PAM; 0% = ACh EC20, 100% = ACh EC100. activation, % at 3 µM. 360,000 compounds, 0.3% hits. AID 624038;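 active means activation above the run cutoff, the mean activation of all test compounds plus 3 SD, cut at about 18% in these data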
#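 Assay system: CHO-K1 hM5 cells / Incubation: Fluo-8 loading 80 min at 37 °C plus 30 min room temperature / Technique: Fluo-8 calcium dye fluorescence, kinetic read / Repeats: single replicate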
# M4 antag: blocks acetylcholine activation of human M4 receptor. inhibition, % at 3 µM. CHO-hM4 cells, ACh EC80, Fluo-8 calcium fluorescence. 360,000 compounds, 0.73% hits;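 active means inhibition above its plate's cutoff, the mean inhibition of sample wells plus 3 SD, cut at about 27% in these data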;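 further: 0% = acetylcholine EC80 with DMSO and 100% = DMSO without agonist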
# CHRM4 PAM: positive allosteric modulators of human muscarinic M4 receptor; 360,000 compounds, 0.4% hits; CHO-K1 hM4/Gqi5, Fluo-8 calcium fluorescence, ACh EC20; 0% = ACh EC20, 100% = maximal ACh; activation, % at 3 µM;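 active means activation above its plate's cutoff, the mean activation of sample wells plus 3 SD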
# CHRM5 antagonist: blocks acetylcholine activation of human M5 receptor. CHO-hM5 cells, Fluo-8 calcium fluorescence, ACh EC80. inhibition, % at 3 µM. 360,000 compounds, 0.59% hits;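 active means inhibition above a per-plate cutoff, the mean of that plate's test compounds plus 3 SD, cut at about 27% in these data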;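 further: 0% = acetylcholine EC80 with DMSO and 100% = DMSO without agonist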
# Active calls of the source: *.
SMILES,CHRM4 agonist,M5 ag,CHRM5 PAM,M4 antag,CHRM4 PAM,CHRM5 antagonist
Cc1ccc(CCNS(=O)(=O)c2ccc3c(c2)NC(=O)CCS3)cc1,7,2,2,-8,5,-14
Cc1nn(C)cc1C(C(=O)NC1CCCCC1)N(C(=O)c1cnccn1)c1ccc(Oc2ccccc2)cc1 (stereo not given),2,-2,1,-11,24*,-9
CCCc1nnc(SCc2ccc(C(=O)OC)o2)n1N,1,0,3,-1,1,-1
Cc1occc1C(=O)NC(C)CCc1ccccc1 (stereo not given),0,-1,3,4,-1,-1
COc1ccc(C(c2nnnn2-c2ccc3c(c2)OCCO3)N2CCN(C/C=C/c3ccccc3)CC2)cc1 (stereo not given),3,-6,-22,35*,-16,67*
CCCCC(CC)CO (stereo not given),1,3,0,-13,14,5
O=C(Nc1ccccc1)c1cc(C2CCCN(C(=O)c3cccs3)C2)on1 (stereo not given),3,-2,-2,-15,3,-7
CC1CCN(S(=O)(=O)c2ccc(NC(=O)c3ccccc3F)cc2)CC1,6,1,-1,-1,-8,11
NS(=O)(=O)c1ccc(N2N=C(c3ccccc3)CC2c2ccccc2Cl)cc1 (stereo not given),-2,0,0,10,-1,1
COC(=O)CCCCC1SCC2NC(=O)NC21 (stereo not given),1,-2,23*,-8,5,-2
CN(CCCn1ccc(NC(=O)OCc2ccccc2)nc1=O)CCc1ccccn1,0,-1,-2,1,-7,10
COc1ccccc1NC(=O)CSc1nc2[nH]ncc2c(=O)[nH]1,1,1,6,-2,-2,-1
Cc1ccc(C(=O)O)cc1-n1c(=O)n(Cc2ccccc2)c(=O)c2[nH]cnc21,0,-1,3,-12,8,-2
CSc1ccc(CCNC(=O)Cn2ncc3c([nH]c4ccccc43)c2=O)cc1,2,-4,-3,16,15*,19
O=C(NCCc1c[nH]c2ccccc12)OCCCCOC(=O)NCCc1c[nH]c2ccccc12,20,5,-24,32*,-10,10
Cc1ccc(SSc2cc(C)ccc2N)c(N)c1,-1,3,17,2,5,7
c1ccc(C2=NNC(c3ccco3)=Nc3ccccc32)cc1,0,-1,2,0,1,-1
O=c1[nH]c2ccccc2c2ccc(Cl)cc12,0,-3,-1,-12,1,12
CCOC(=O)CSc1nc(C)c2cccc(C)c2n1,0,0,19*,-8,8,-5
CCCCc1c(-c2ccccc2OC)ncn1C1CCCC1,13,0,-13,-1,-11,1
CCOC(CCNC(=O)c1cc(-c2cccs2)nc2ccccc12)OCC,20,5,-12,11,-7,17
CN(C)CCNC(=O)c1cccc(S(=O)(=O)Nc2ccc(F)cc2)c1,1,-4,8,15,11,0
O=S(=O)(NCC1(N2CCOCC2)CCCCC1)c1ccc(Cl)cc1C(F)(F)F,1,-3,-11,0,-6,19
Cc1cc(NC(=O)c2ccc(F)c(S(=O)(=O)N3CCCCC3)c2)no1,0,-3,-7,51*,-14,9
Cc1ccc(NS(=O)(=O)c2ccc(-n3cccn3)cc2)cc1F,12,5,-5,7,-4,14
SMILES,CHRM4 agonist,M5 ag,CHRM5 PAM,M4 antag,CHRM4 PAM,CHRM5 antagonist
CC(=O)Nc1ccc(OCC(=O)c2cc(C)ccc2C)cc1,0,2,5,2,19*,-1
COc1ccc(NC(=O)CSc2nc(N)c(NC(=O)c3ccccc3F)c(=O)[nH]2)cc1,1,-2,1,2,17*,10
Cc1cc(C)c(Nc2ncnc(N)n2)c(C)c1,-2,-3,4,100*,-74,5
CN1CCN(S(=O)(=O)c2ccccc2)C(c2ccccc2)C1 (stereo not given),0,-1,5,5,2,9
N#C/C(=C\c1ccc(O)c([N+](=O)[O-])c1)c1nc2ccccc2s1,14,14,-20,7,-6,31*
CC(C)Cc1ccc(C(C)C(=O)Nc2ccccc2O)cc1 (stereo not given),43*,41*,-25,38*,-32,50*
CCOC(=O)c1cc(-c2ccc3c(c2)OCCO3)n[nH]1,-1,6,14,-17,27*,-13
CS(=O)(=O)Nc1cccc(NC(=O)C2Cc3c(-c4cccc(F)c4)ccnc3O2)c1 (stereo not given),6,1,0,-6,1,3
CCCCc1c(-c2cccc(OC)c2)ncn1CCc1ccccc1OC,9,-1,-22,41*,-14,33*
Cc1ccc(NC(=O)C2CCCN(S(=O)(=O)c3cccc4nonc34)C2)cc1 (stereo not given),1,-2,-5,2,-6,29*
C#C[C@]1(OC(C)=O)CCC2C3CCC4=CC(=O)CC[C@@H]4C3CC[C@@]21C (stereo not given in full),13,27*,-17,-9,-7,3
CC(=O)N(Cc1ccccc1)c1c(N)nc(N)[nH]c1=O,0,-3,-5,9,18,12
CC(C)N(CC#CCC(O)(c1ccccc1)C1CCCC1)CCO (stereo not given),2,-9,-19,14,-17,47*
COC(=O)c1cc(Oc2ccc(C(=O)OC)cc2N)cc(C(=O)OC)c1,1,0,-14,-2,20*,-9
Cc1cc(Nc2nc3ccccc3[nH]c2=O)n(-c2ccccc2)n1,8,-2,23*,-16,-6,-9
CN(C)S(=O)(=O)c1cccc(C(=O)OCC(=O)Nc2sccc2C(N)=O)c1,30,15,-20,38*,-20,16
Cc1ccc(NC(=O)CC2SC(=NC3CCCCC3)NC2=O)cc1 (stereo not given),0,-5,1,-9,18*,-2
